Measurements as given in ChEMBL document CHEMBL1921722, “In vitro and in vivo evaluation of select kahalalide F analogs with antitumor and antifungal activities” (Bioorg Med Chem, 2011).
pIC50: −log10 of the molar value. Values after ≈ are worked out from the molar mass of the structure shown.

Columns and labels:
MOLT-4 [1] = test: Cytotoxicity against human MOLT4 cells assessed as cell growth at 8 nM by sulforhodamine B assay relative to control; type: functional; details: read-out: Activity
SF-295 = test: Cytotoxicity against human SF295 cells assessed as cell growth at 800 nM by sulforhodamine B assay relative to control; type: functional; details: read-out: Activity
HCT-116 [2] = test: Cytotoxicity against human HCT116 cells assessed as cell growth at 800 nM by sulforhodamine B assay relative to control; type: functional; details: read-out: Activity
PC-3 = test: Cytotoxicity against human PC3 cells assessed as cell growth at 80 nM by sulforhodamine B assay relative to control; type: functional; details: read-out: Activity
ACHN = test: Cytotoxicity against human ACHN cells assessed as cell growth at 8 nM by sulforhodamine B assay relative to control; type: functional; details: read-out: Activity
How it was run: (§1)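 Run at NCI in the DTP 60-cell-line human tumor panel by standard procedure. Compounds were first screened at a single concentration, then tested at five tenfold-spaced concentrations. GI50 is the concentration reducing treated-cell growth to half that of untreated controls; TGI is the concentration completely halting growth.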

Hs-578T [3] = test: Cytotoxicity against human Hs578T cells by sulforhodamine B assay; type: functional
How it was run: (§2)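 NCI Developmental Therapeutics Program 60-cell-line human tumor panel screen, run at NCI. A single-concentration pre-screen was followed by a five-concentration dose-response in 10-fold steps. GI50 is the concentration that reduces growth of treated cells to half that of untreated control cells. TGI is the concentration that completely halts growth.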

HCT-116 [4] = test: Cytotoxicity against human HCT116 cells assessed as cell growth at 8 uM by sulforhodamine B assay relative to control; type: functional; details: read-out: Activity
SW-620 = test: Cytotoxicity against human SW620 cells assessed as cell growth at 80 nM by sulforhodamine B assay relative to control; type: functional; details: read-out: Activity
NCI-H23 [5] = test: Cytotoxicity against human NCI-H23 cells assessed as cell growth at 80 nM by sulforhodamine B assay relative to control; type: functional; details: read-out: Activity
NCI/ADR-RES [6] = test: Cytotoxicity against human NCI/ADR-RES cells assessed as cell growth at 80 uM by sulforhodamine B assay relative to control; type: functional; details: read-out: Activity
NCI/ADR-RES [7] = test: Cytotoxicity against human NCI/ADR-RES cells assessed as cell growth at 80 nM by sulforhodamine B assay relative to control; type: functional; details: read-out: Activity
HOP-92 [8] = test: Cytotoxicity against human HOP92 cells assessed as cell growth at 80 uM by sulforhodamine B assay relative to control; type: functional; details: read-out: Activity
COLO 205 = test: Cytotoxicity against human COLO205 cells assessed as cell growth at 80 nM by sulforhodamine B assay relative to control; type: functional; details: read-out: Activity; how it was run: as §1
HT-29 [9] = test: Cytotoxicity against human HT-29 cells assessed as cell growth at 80 uM by sulforhodamine B assay relative to control; type: functional; details: read-out: Activity
NCI-H23 [10] = test: Cytotoxicity against human NCI-H23 cells assessed as cell growth at 80 uM by sulforhodamine B assay relative to control; type: functional; details: read-out: Activity
TK-10 [11] = test: Cytotoxicity against human TK10 cells assessed as cell growth at 80 uM by sulforhodamine B assay relative to control; type: functional; details: read-out: Activity
UO-31 = test: Cytotoxicity against human UO31 cells assessed as cell growth at 800 nM by sulforhodamine B assay relative to control; type: functional; details: read-out: Activity
U-251 = test: Cytotoxicity against human U251 cells assessed as cell growth at 80 uM by sulforhodamine B assay relative to control; type: functional; details: read-out: Activity
Hs-578T [12] = test: Cytotoxicity against human Hs578T cells assessed as cell growth at 80 uM by sulforhodamine B assay relative to control; type: functional; details: read-out: Activity
786-0 = test: Cytotoxicity against human 786-0 cells assessed as cell growth at 800 nM by sulforhodamine B assay relative to control; type: functional; details: read-out: Activity; how it was run: as §1
HT-29 [13] = test: Cytotoxicity against human HT-29 cells assessed as cell growth at 8 nM by sulforhodamine B assay relative to control; type: functional; details: read-out: Activity
TK-10 [14] = test: Cytotoxicity against human TK10 cells assessed as cell growth at 8 uM by sulforhodamine B assay relative to control; type: functional; details: read-out: Activity
NCI-H322M [15] = test: Cytotoxicity against human NCI-H322M cells by sulforhodamine B assay; type: functional; how it was run: as §2
HCT-15 = test: Cytotoxicity against human HCT15 cells assessed as cell growth at 8 nM by sulforhodamine B assay relative to control; type: functional; details: read-out: Activity
HT-29 [16] = test: Cytotoxicity against human HT-29 cells assessed as cell growth at 800 nM by sulforhodamine B assay relative to control; type: functional; details: read-out: Activity
KM12 = test: Cytotoxicity against human KM12 cells assessed as cell growth at 8 uM by sulforhodamine B assay relative to control; type: functional; details: read-out: Activity
K562 = test: Cytotoxicity against human K562 cells assessed as cell growth at 8 uM by sulforhodamine B assay relative to control; type: functional; details: read-out: Activity
[17] = Acute toxicity in ip dosed athymic nude mouse assessed as mortality after 24 days; type: organism-based; details: in vivo
How it was run: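 Female athymic nude mice, non-tumored; single IP injection, one mouse per dose level, 400, 200 and 100 mg/kg first, then 50, 25 and 12.5 mg/kg. Dose volume 0.1 ml/10 g body weight. Body weight and survival monitored; animals sacrificed on >20% weight loss or other significant toxicity.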

Malme-3M = test: Cytotoxicity against human MALME-3M cells by sulforhodamine B assay; type: functional; how it was run: as §2
SF-539 = test: Cytotoxicity against human SF539 cells by sulforhodamine B assay; type: functional; how it was run: as §2
NCI-H322M [18] = test: Cytotoxicity against human NCI-H322M cells assessed as cell growth at 800 nM by sulforhodamine B assay relative to control; type: functional; details: read-out: Activity
HL-60(TB) = test: Cytotoxicity against human HL-60(TB) cells assessed as cell growth at 80 uM by sulforhodamine B assay relative to control; type: functional; details: read-out: Activity
UACC-62 = test: Cytotoxicity against human UACC62 cells assessed as cell growth at 8 uM by sulforhodamine B assay relative to control; type: functional; details: read-out: Activity
HOP-92 [19] = test: Cytotoxicity against human HOP92 cells assessed as cell growth at 80 nM by sulforhodamine B assay relative to control; type: functional; details: read-out: Activity
MOLT-4 [20] = test: Cytotoxicity against human MOLT4 cells assessed as cell growth at 8 uM by sulforhodamine B assay relative to control; type: functional; details: read-out: Activity
T47D = test: Cytotoxicity against human T47D cells by sulforhodamine B assay; type: functional; how it was run: as §2
Cryptococcus neoformans = test: Antimicrobial activity against Cryptococcus neoformans ATCC 90113 by CLSI method; type: functional, organism-based
SR = test: Cytotoxicity against human SR cells assessed as cell growth at 8 nM by sulforhodamine B assay relative to control; type: functional; details: read-out: Activity
EKVX = test: Cytotoxicity against human EKVX cells assessed as cell growth at 80 uM by sulforhodamine B assay relative to control; type: functional; details: read-out: Activity
SK-MEL-5 = test: Cytotoxicity against human SK-MEL-5 cells assessed as cell growth at 80 uM by sulforhodamine B assay relative to control; type: functional; details: read-out: Activity

C/C=C1\NC(=O)[C@H](Cc2ccccc2)NC(=O)[C@@H](C(C)C)NC(=O)[C@@H]([C@@H](C)CC)NC(=O)[C@H](NC(=O)[C@H](NC(=O)[C@H](CCCNCc2ccc(N3CCOCC3)cc2)NC(=O)[C@H]2CCCN2C(=O)[C@H](NC(=O)[C@@H](NC(=O)[C@@H](NC(=O)[C@H](NC(=O)CCCC(C)C)C(C)C)[C@@H](C)O)C(C)C)C(C)C)[C@@H](C)CC)[C@@H](C)OC(=O)[C@H](C(C)C)NC1=O
growth at 0.008 µM (MOLT-4 [1]): 103% | growth at 0.8 µM (SF-295): 101% | growth at 0.8 µM (HCT-116 [2]): 104% | growth at 0.08 µM (PC-3): 97% | growth at 0.008 µM (ACHN): 100% | LC50 (Hs-578T [3]): > 75900 nM | GI50 (Hs-578T [3]; read-out: GI50): 453 nM | TGI (Hs-578T [3]; read-out: TGI): 444 nM | GI50 (Hs-578T [3]; read-out: pGI50 (converted)): 457 nM | TGI (Hs-578T [3]; read-out: pTGI (converted)): 2040 nM | growth at 8 µM (HCT-116 [4]): -66% | growth at 0.08 µM (SW-620): 99% | growth at 0.08 µM (NCI-H23 [5]): 99% | growth at 80 µM (NCI/ADR-RES [6]): -58% | growth at 0.08 µM (NCI/ADR-RES [7]): 82% | growth at 80 µM (HOP-92 [8]): -62% | growth at 0.08 µM (COLO 205): 95% | growth at 80 µM (HT-29 [9]): 8% | growth at 80 µM (NCI-H23 [10]): -85% | growth at 80 µM (TK-10 [11]): -56% | growth at 0.8 µM (UO-31): 96% | growth at 80 µM (U-251): -61% | growth at 80 µM (Hs-578T [12]): -40% | growth at 0.8 µM (786-0): 101% | growth at 0.008 µM (HT-29 [13]): 92% | growth at 8 µM (TK-10 [14]): -77% | GI50 (NCI-H322M [15]; read-out: GI50): 133 nM | TGI (NCI-H322M [15]; read-out: TGI): 264 nM | GI50 (NCI-H322M [15]; read-out: pGI50 (converted)): 132 nM | TGI (NCI-H322M [15]; read-out: pTGI (converted)): 263 nM | growth at 0.008 µM (HCT-15): 98% | growth at 0.8 µM (HT-29 [16]): 3% | growth at 8 µM (KM12): -48% | growth at 8 µM (K562): 37% | MTD at 576 h [17]: 12.5 mg/kg | GI50 (Malme-3M): 1700 nM | TGI (Malme-3M; read-out: pTGI (converted)): 3160 nM | GI50 (SF-539): 1290 nM | LC50 (SF-539): 4570 nM | TGI (SF-539; read-out: pTGI (converted)): 2450 nM | growth at 0.8 µM (NCI-H322M [18]): -76% | growth at 80 µM (HL-60(TB)): -24% | growth at 8 µM (UACC-62): -100% | growth at 0.08 µM (HOP-92 [19]): 96% | growth at 8 µM (MOLT-4 [20]): 83% | GI50 (T47D; read-out: GI50): 167 nM | TGI (T47D; read-out: TGI): 466 nM | GI50 (T47D; read-out: pGI50 (converted)): 166 nM | TGI (T47D; read-out: pTGI (converted)): 468 nM | pIC50 (Cryptococcus neoformans): 5.76 | MFC (Cryptococcus neoformans): 10 µM (≈ 16.5 µg/mL) | MIC (Cryptococcus neoformans): 5 µM (≈ 8.27 µg/mL) | growth at 0.008 µM (SR): 103% | growth at 80 µM (EKVX): -46% | growth at 80 µM (SK-MEL-5): -56%
